Reference: paper PMC4618194 (Nature chemical biology, 2015)

Key:
site IQ = settings: without affecting energy metabolism; cited from earlier work
site IIIQo = settings: cited from earlier work
HIF-1α = assay: Hypoxia-induced HIF-1α accumulation; assay type: cell-based, human; settings: HEK-293 cells, 3.5 h hypoxia; 2 μM
Outline: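 HEK-293 cells, 15,000/well, grown 48 h. Medium then swapped for medium pre-equilibrated overnight at 1% or atmospheric O2. Compounds, 100 μM CoCl2 or 2 μM myxothiazol were pre-equilibrated 1 h in that medium and added at the switch. 3.5 h at 1% O2. Cells rinsed in ice-cold PBS, lysed in Laemmli buffer, frozen −80°C. n = 3 biological replicates; one-way ANOVA.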

[1] = Mitochondrial respiration; assay type: biochemical, rat
Outline: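 Seahorse XF24 with 0.5–6 μg rat muscle mitochondrial protein per well, in MAS buffer with 0.3% BSA. Substrate: 5 mM succinate + 4 μM rotenone. State 2 measured with and without compound, then 5 mM ADP (state 3), then 1 μg/ml oligomycin (state 4o). Each compound tested at least three times per substrate.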

[2] = cited from earlier work
[3] = target: site IIIQo of mitochondrial complex III (Rattus norvegicus, UniProt P00159+P20788); assay: Endpoint H2O2 production assays; assay type: biochemical; settings: dose-response in two ΔΨm and six H2O2 endpoint assays
Outline: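 Freshly isolated rat skeletal-muscle mitochondria, H2O2 read by Amplex UltraRed/HRP fluorescence. Site conditions: IIIQo, 0.5 or 5 mM succinate + 4 μM rotenone + 2.5 μM antimycin A; IQ, 5 mM succinate; IIF, 0.1 mM succinate + rotenone, antimycin A, 2 μM myxothiazol. Other assays: IF/matrix DH, glycerol phosphate (mGPDH), and two ΔΨm assays. 30-min endpoints normalised to DMSO and inhibitor controls, as % change.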

## O=[N+]([O-])c1ccc(Oc2ccc(S(=O)(=O)NC3CCCCC3)cc2)cc1 [CN-POBS]
Site IQ
  Electron leak to O2 at site IQ: suppresses

## CCCCCC[C@H]1C(=O)O[C@H](C)[C@H](NC(=O)c2cccc(NC=O)c2O)C(=O)O[C@@H](C)[C@@H]1OC(=O)CC(C)C [antimycin A]
Site IIIQo
  HIF-1α induction during hypoxia: increased
  ROS production during hypoxia: increased

## CO/C(=C/C(N)=O)[C@H](C)[C@H](/C=C/c1csc(-c2csc([C@@H](C)/C=C/C=C/C(C)C)n2)n1)OC [myxothiazol]
HIF-1α
  Effect on HIF-1α stabilization: prevented HIF-1α stabilization
Site IIIQo
  HIF-1α induction during hypoxia: blocked
  ROS production during hypoxia: decreased
[1]; 0.08 μM (5x IC50 against site IIIQo), succinate and rotenone
  Effect on mitochondrial respiration: potent effect

## C/C1=C\C[C@]2(C)C(=O)C(O)=C([C@H](C)CO)[C@H]2C/C=C(\C)[C@@H](O)CC/C(C)=C/CC1 [Terpestacin]
[2]
  Effect on mitochondrial polarization: depolarizes
[3]
  Selectivity for site IIIQo superoxide production: not selective
Site IIIQo; without altering basal respiration
  Site IIIQo ROS production and hypoxic signaling: inhibited
[1]; 10 – 30 μM, succinate plus rotenone
  Effect on mitochondrial respiration / oxidative phosphorylation: evidence of uncoupling and inhibition of oxidative phosphorylation
